Data on six molecules can be found in ChEMBL document CHEMBL3351346, “Design, synthesis, structure-function relationship, bioconversion, and pharmacokinetic evaluation of ertapenem prodrugs” (J Med Chem, 2014).

In data set [1] the test system is Canis familiaris. Description: AUC (0 to 8 hrs) in fasted Beagle dog assessed as ertapenem level at 10 mg/kg dosed through intraduodenal route by LC-MS/MS method. Type of data set: ADME, organism-based, Canis lupus familiaris, Plasma. The arrangement: time < 8 hr, dose 10 mg/kg, route intraduodenal. As to conditions: in vivo, other. The essentials:
(§1)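 Prodrugs were given intraduodenally to bypass stomach acid. Plasma was sampled at intervals over 8 h, and parent prodrug, the two monoester metabolites and ertapenem were quantified by LC-MS/MS. The lower limit of quantitation was 5 nM. AUC(0–8) was used, and it differed from AUC(0–∞) by ±20%. Vehicles were 30% Captisol or 0.5% methylcellulose, as solution or suspension depending on compound.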

Data set [2] is described as follows: Stability in rat plasma assessed as compound remaining at 50 uM at 37 degC after 60 mins by LC-MS/MS method. It is filed as ADME, cell-free. As to conditions: read-out: Stability. The essentials: (§2)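 Prodrugs were incubated in rat or human plasma for 60 min. Disappearance of prodrug and concomitant appearance of ertapenem were followed by LC-MS/MS, and in selected cases monoesters from partial hydrolysis were also monitored. Ertapenem itself was incubated the same way as a control.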

Data set [3] can be described thus: Stability in pH 6.5 simulated gastrointestinal fluid assessed as compound remaining at 50 uM after 3 hrs by LC-MS/MS method. Type of data set: ADME. Particulars: read-out: Stability. The method in brief: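 Compounds at 50 μM were incubated in fasted-state simulated intestinal fluid (FaSSIF, pH 6.5) for over 3 h. Percent remaining was determined by LC-MS/MS.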

The subject of data set [4] is Canis familiaris. Kind of data set: Oral bioavailability in fasted Beagle dog assessed as ertapenem level at 10 mg/kg dosed through intraduodenal route by LC-MS/MS method. As to conditions: in vivo. It is filed as ADME, organism-based, Canis lupus familiaris. The method in brief:
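After intraduodenal dosing, plasma over 8 h was analysed by LC-MS/MS. Bioavailability was calculated as dose-normalized AUC of ertapenem formed from the prodrug divided by dose-normalized AUC of ertapenem dosed iv. Vehicle was 30% Captisol or 0.5% methylcellulose.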

The nature of data set [5]: (§3) AUC (0 to 8 hrs) in fasted Beagle dog at 10 mg/kg dosed through intraduodenal route by LC-MS/MS method. Type of data set: ADME, organism-based, Canis lupus familiaris, Plasma. On the set-up: time < 8 hr, dose 10 mg/kg, route intraduodenal. Particulars: Beagle, plasma. The method in brief:
as §1

Data set [6] in a line: Stability in pH 7.4 phosphate buffer assessed as compound remaining at 50 uM after 3 hrs by LC-MS/MS method. Type of data set: physicochemical. Particulars: read-out: Stability.
Data set [7] can be described thus: Stability in pH 2.0 simulated gastric fluid assessed as compound degradation to beta-lactam ring open products at 1 uM after 60 mins by LC-MS/MS method. It is filed as ADME. As to conditions: read-out: Drug degradation. The essentials:
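Incubation was in simulated gastric fluid (SGF, pH 2.0) for 60 min, with loss to the β-lactam ring-opened product measured by LC-MS/MS.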

Data set [8] in a line: Stability in human plasma assessed as compound remaining at 50 uM at 37 degC after 60 mins by LC-MS/MS method. Type of data set: ADME, cell-free. As to conditions: read-out: Stability. The method in brief:
as §2

In data set [9] the test system is Canis familiaris. Kind of data set: Oral bioavailability in fasted Beagle dog assessed as assessed as ertapenem and monoetser metabolites level at 10 mg/kg dosed through intraduodenal route by LC-MS/MS method. Type of data set: ADME, organism-based, Canis lupus familiaris. Particulars: in vivo. The method in brief: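 Total absorption followed intraduodenal dosing with LC-MS/MS of plasma over 8 h. It was calculated as the combined dose-normalized AUC of circulating parent prodrug, ertapenem and two monoesters, divided by dose-normalized AUC of ertapenem given iv. Vehicle was 30% Captisol or 0.5% methylcellulose.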

For data set [10], the system named is Canis familiaris. Kind of data set: AUC (0 to 8 hrs) in fasted Beagle dog assessed as 8-OH, benzoate ester level at 10 mg/kg dosed through intraduodenal route by LC-MS/MS method. It is filed as ADME, organism-based, Canis lupus familiaris, Plasma. On the set-up: time < 8 hr, dose 10 mg/kg, route intraduodenal. Particulars: in vivo, other. The method in brief:
as §1

Data set [11] deals with Canis familiaris. Kind of data set: AUC (0 to 8 hrs) in fasted Beagle dog assessed as 8-OH, C-3 ester level at 10 mg/kg dosed through intraduodenal route by LC-MS/MS method. On the set-up: time < 8 hr, dose 10 mg/kg, route intraduodenal. As to conditions: in vivo, other. It is filed as ADME, organism-based, Canis lupus familiaris, Plasma. The method in brief: as §1
The subject of data set [12] is Canis familiaris. Described as §3. On the set-up: time < 8 hr, dose 10 mg/kg, route intraduodenal. As to conditions: in vivo, other, 8 h, BLD = below limit of detection. It is filed as ADME, organism-based, Canis lupus familiaris, Plasma. The essentials:
as §1

Each structure is given as a SMILES string.

Consider `CCCCOC(=O)C1=C(S[C@@H]2CN[C@H](C(=O)Nc3cccc(C(=O)OCCCC)c3)C2)[C@H](C)[C@@H]2[C@@H]([C@@H](C)O)C(=O)N12`, for which the AUC in data set [1] was found to be 9.4 µM·h. The remaining at 1 h, 50 µM in data set [2] came to 2%; in data set [8], 1%. The remaining at 3 h, 50 µM in data set [3] and in [6] was over 95% in each case. In addition, the F is listed as 13.1% in data set [4] and 16.9% in data set [9]. Moreover, the AUC(0-t) at 8 h in [5] is 2.8 µM·h. In addition, the degraded at 1 h, 1 µM in [7] is over 25%.

As for `CCOC(=O)C1=C(S[C@@H]2CN[C@H](C(=O)Nc3cccc(C(=O)OCC)c3)C2)[C@H](C)[C@@H]2[C@@H]([C@@H](C)OC(C)=O)C(=O)N12`, the results for the exposure (AUC) in [1], in data set [10] and in data set [11] were 11.3 µM·h, 2.2 µM·h and 1.8 µM·h, respectively. Besides, the remaining at 1 h, 50 µM in [2] stood at 0%; in data set [8], 37%. Moreover, the remaining at 3 h, 50 µM in data set [3] and in [6] was over 95% throughout. The values for the F in data set [4] and in data set [9] were 15.4% and 23.3%, respectively. This molecule also showed an AUC(0-t) at 8 h in data set [5] of under 0.1 µM·h. The degraded at 1 h, 1 µM in [7] was over 25%.

`CCCCCCCCOC(=O)C1=C(S[C@@H]2CN[C@H](C(=O)Nc3cccc(C(=O)OCCCCCCCC)c3)C2)[C@H](C)[C@@H]2[C@@H]([C@@H](C)O)C(=O)N12`: the AUC entry in data set [1] (BLD = below limit of detection) is on record as “BLD”. The remaining at 1 h, 50 µM in data set [2] came to 4%; in data set [8] it was 80%. For the same molecule, the remaining at 3 h, 50 µM in [3] and in [6] was over 95% in each case. For the same molecule, the F entry is on record as “BLD” in [4] (BLD = below limit of detection) and 1.1% in data set [9]. Moreover, the area under the curve AUC(0-t) at 8 h in data set [5] is 0.6 µM·h. Also, in [7], the degraded at 1 h, 1 µM is over 25%.

For `CCCOC(=O)C1=C(S[C@@H]2CN[C@H](C(=O)Nc3cccc(C(=O)OCCC)c3)C2)[C@H](C)[C@@H]2[C@@H]([C@@H](C)O)C(=O)N12`, in [1], the AUC turned out to be 7.3 µM·h. The figures for the remaining at 1 h, 50 µM in data set [2] and in data set [8] were 0% and 7%, respectively. Also, the remaining at 3 h, 50 µM in data set [3] and in data set [6] was over 95% in each case. The F is recorded as 9.8% in data set [4] and 11% in [9]. For the same molecule, in data set [5], the AUC(0-t) at 8 h came out at 1 µM·h. Moreover, in data set [7], the degraded at 1 h, 1 µM was over 25%.

Take `CC(=O)O[C@H](C)[C@H]1C(=O)N2C3=C(S[C@@H]4CN[C@@H](C4)C(=O)Nc4cccc(c4)C(=O)OCOCOC3=O)[C@H](C)[C@H]12`: the exposure (AUC) in [1] turned out to be 10.1 µM·h. The figures for the remaining at 1 h, 50 µM in [2] and in data set [8] were 0% and 30%, respectively. For the same molecule, the remaining at 3 h, 50 µM in data set [3] and in data set [6] was over 95% each time. In addition, the F in data set [4] is 13.4%; in [9], 16%. In [5], the area under the curve AUC(0-t) at 8 h was 0.1 µM·h. Further, the degraded at 1 h, 1 µM in data set [7] is over 25%.

`CCOC(=O)C1=C(S[C@@H]2CN[C@H](C(=O)Nc3cccc(C(=O)OCC)c3)C2)[C@H](C)[C@@H]2[C@@H]([C@@H](C)OC(=O)CC)C(=O)N12`: the AUC in [1] was 9.1 µM·h; in data set [12] it was “BLD”; in data set [10], 1.6 µM·h; in data set [11] it was 1.3 µM·h. Moreover, the figures for the remaining at 1 h, 50 µM in [2] and in [8] were 0% and 22%, respectively. The remaining at 3 h, 50 µM in [3] and in [6] was over 95% in each case. Also, the F came to 12.6% in data set [4] and 20.2% in data set [9]. Besides, the degraded at 1 h, 1 µM in [7] is over 25%.

Broadly, the AUC is concentration integrated over time. In general, AUC(0-t) refers to exposure summed from dosing to a finite time, without extrapolation to infinity. The low end stands for low exposure, the high end for high exposure.
